Assay results reported in PMC3310921 (Bioorganic & medicinal chemistry, 2010).
“And” between values parts separate entries of the source, which are not always exact repeats. Equal values may be shown once. “Also recorded” adds a separate entry of the source. Read-outs that look alike come from different tables or passages of the source.

Columns and labels:
[1] = tested on: HL-60 promyelocytic leukemia cells; settings: read-out: CC50 HL-60, human malignant cells, cited from earlier work
[2] = tested on: mice; settings: cited from earlier work
[3] = tested on: HSC-2 squamous cell carcinoma cells; settings: read-out: CC50 HSC-2, human malignant cells, cited from earlier work
[4] = tested on: HSC-4 squamous cell carcinoma cells; settings: read-out: CC50 HSC-4; human malignant cells; reported previously ref 27; cited from earlier work
[5] = tested on: caspase-3 in HSC-2 cells; experiment: Caspase-3 activation in HSC-2 cells; type: cell-based, human; settings: 5 h incubation
Method in brief: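 HSC-2 cells, with HL-60 run in parallel, were exposed to the test compound for 5 h, then assayed for caspase-3 activation. The reference was UV irradiation at 6 J/m²/min for 1 min, followed by 3 h incubation. Values are from n = 3.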

[6] = tested on: HSC-2 cells; experiment: Internucleosomal DNA fragmentation in HSC-2 cells; type: cell-based, human; settings: 6 h incubation
Method in brief: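 After 6 h exposure of HSC-2 cells (HL-60 in parallel), cellular DNA was examined for internucleosomal laddering against a DNA molecular-weight marker.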

[7] = tested on: mice; experiment: Murine toxicity study; type: in vivo; settings: for Neurotoxicity in mice (in words): 30, 100 and 300 mg/kg intraperitoneally, examined after 0.5 and 4 h
[8] = tested on: HL-60 cells; experiment: Internucleosomal DNA fragmentation in HL-60 cells; type: cell-based, human; settings: 6 h incubation
[9] = tested on: caspase-3 in HL-60 cells; experiment: Caspase-3 activation in HL-60 cells; type: cell-based, human; settings: 5 h incubation
[10] = Cytotoxicity, average of the three normal cells; type: cell-based; settings: human, HGF, HPC and HPLF normal cells (average of the three)
Method in brief: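 Human HGF gingival fibroblasts, HPC pulp cells and HPLF periodontal ligament fibroblasts were exposed to graded concentrations for 24 h, up to a maximum of 400 μM. CC50 is the concentration cutting viable cell number by 50%. It was read from dose–response curves from duplicate determinations, then averaged over the three normal cell types.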

[11] = tested on: mice; settings: recorded previously ref 25, cited from earlier work; for Neurotoxicity in mice (in words): 30, 100 and 300 mg/kg intraperitoneally, 0.5 and 4 h
[12] = tested on: HGF gingival fibroblasts; settings: read-out: CC50 HGF; human normal cells; reported previously ref 26; cited from earlier work
[13] = tested on: HPLF periodontal ligament fibroblasts; settings: read-out: CC50 HPLF; human normal cells; reported previously ref 26; cited from earlier work
[14] = tested on: HPC pulp cells; settings: read-out: CC50 HPC; human normal cells; reported previously ref 26; cited from earlier work
[15] = 100 mg/kg intraperitoneally, 0.5 h
[16] = 300 mg/kg intraperitoneally, 0.5 h

N[C@@H](Cc1ccc(N(CCCl)CCCl)cc1)C(=O)O [Melphalan, reference compound]
CC50 ([1]; reported previously ref 27): 6 µM
LD50 [2]: 4.0 mg/kg
CC50 ([3]; reported previously ref 27): 35 µM
CC50 [4]: 81 µM

O=C1/C(=C/c2ccc(Cl)cc2)CCC/C1=C\c1ccccc1[N+](=O)[O-] [Compound 1c]
Activation of caspase-3 [5]: no evidence
Induction of internucleosomal DNA fragmentation [6]: no evidence
Number of animals demonstrating neurological deficit/number of treated mice ([7]; 300 mg/kg intraperitoneally, 4 h): half or more
Induction of internucleosomal DNA fragmentation [8]: induced the internucleosomal DNA fragmentation
Activation of caspase-3 [9]: concentration-dependent activation of caspase-3

CN(C)c1ccc(/C=C2\CCC/C(=C\c3ccc([N+](=O)[O-])cc3)C2=O)cc1 [Compound 3d]
Number of animals demonstrating neurological deficit/number of treated mice [7, 15]: 2/8

O=C1/C(=C/c2ccccc2)CCC/C1=C\c1cccc([N+](=O)[O-])c1 [Compound 2a]
CC50 at 24 h [10]: 19 µM
Number of animals demonstrating neurological deficit/number of treated mice [7, 15]: 2/8
Number of animals demonstrating neurological deficit/number of treated mice [7, 16]: half or more and 2/4
Neurotoxicity in mice (in words) [7]: Marginal neurotoxicity

COc1ccc(/C=C2\CCC/C(=C\c3ccccc3[N+](=O)[O-])C2=O)cc1 [Compound 1f]
CC50 at 24 h [10]: > 395 µM

CN(C)c1ccc(/C=C2\CCC/C(=C\c3cccc([N+](=O)[O-])c3)C2=O)cc1 [Compound 2d]
Number of animals demonstrating neurological deficit/number of treated mice [7, 15]: 1/8
Number of animals demonstrating neurological deficit/number of treated mice [7, 16]: 1/4

O=C1CCCC/C1=C\c1ccccc1[N+](=O)[O-] [Compound 4a]
CC50 at 24 h [10]: 146 µM
Number of animals demonstrating neurological deficit/number of treated mice [7, 16]: 1/4
Neurotoxicity in mice (in words) [7]: Marginal neurotoxicity

O=C1CCCC/C1=C\c1cccc([N+](=O)[O-])c1 [Compound 4b]
CC50 at 24 h [10]: 60 µM
Number of animals demonstrating neurological deficit/number of treated mice [7, 16]: 1/4

O=C1/C(=C/c2ccc(F)cc2)CCC/C1=C\c1cccc([N+](=O)[O-])c1 [Compound 2b]
CC50 at 24 h [10]: 39 µM
Number of animals demonstrating neurological deficit/number of treated mice [7, 15]: 1/8

COc1cc(OC)c(OC)cc1/C=C1\CCC/C(=C\c2ccc([N+](=O)[O-])cc2)C1=O [Compound 5b, 6-(4-Nitrobenzylidene)-2-(2,4,5-trimethoxybenzylidene) cyclohexanone]
Number of animals demonstrating neurological deficit/number of treated mice [7, 15]: 1/8
Number of animals demonstrating neurological deficit/number of treated mice [7, 16]: 1/4
Neurotoxicity in mice (in words) [7]: Marginal neurotoxicity

COc1cc(/C=C2\CCC/C(=C\c3ccccc3[N+](=O)[O-])C2=O)cc(OC)c1OC [Compound 1g]
CC50 at 24 h [10]: 53 µM

Cc1ccc(/C=C2\CCC/C(=C\c3cccc([N+](=O)[O-])c3)C2=O)cc1 [Compound 2e]
CC50 at 24 h [10]: > 331 µM
Neurotoxicity in mice (in words) [7]: did not display any neurotoxic symptoms

Cc1ccc(/C=C2\CCC/C(=C\c3ccc([N+](=O)[O-])cc3)C2=O)cc1 [Compound 3e]
CC50 at 24 h [10]: > 280 µM
Number of animals demonstrating neurological deficit/number of treated mice [7, 16]: half or more and 3/4

COc1ccc(/C=C2\CCC/C(=C\c3ccc([N+](=O)[O-])cc3)C2=O)c(OC)c1OC [Compound 5a, 6-(4-Nitrobenzylidene)-2-(2,3,4-trimethoxybenzylidene) cyclohexanone]
Neurotoxicity in mice (in words) [7]: did not display any neurotoxic symptoms

COc1ccc(/C=C2\CCC/C(=C\c3cccc([N+](=O)[O-])c3)C2=O)cc1 [Compound 2f]
CC50 at 24 h [10]: > 262 µM
Number of animals demonstrating neurological deficit/number of treated mice ([7]; 30 mg/kg intraperitoneally, 0.5 h): 1/4
Neurotoxicity in mice (in words) [7]: Marginal neurotoxicity

COc1cc(/C=C2\CCC/C(=C\c3cccc([N+](=O)[O-])c3)C2=O)cc(OC)c1OC [Compound 2g]
CC50 at 24 h [10]: > 379 µM

O=C1/C(=C/c2ccc(Cl)cc2)CCC/C1=C\c1ccc([N+](=O)[O-])cc1 [Compound 3c]
Neurotoxicity in mice (in words) [11]: did not display any neurotoxic symptoms; also recorded: no neurotoxicity

O=C1/C(=C/c2ccc(F)cc2)CCC/C1=C\c1ccccc1[N+](=O)[O-] [Compound 1b]
CC50 at 24 h [10]: 53 µM

COc1cc(/C=C2\CCC/C(=C\c3ccc([N+](=O)[O-])cc3)C2=O)cc(OC)c1OC [Compound 3g]
Number of animals demonstrating neurological deficit/number of treated mice [11, 15]: 2/8
Neurotoxicity in mice (in words) [11]: Marginal neurotoxicity

O=C1/C(=C/c2ccccc2)CCC/C1=C\c1ccccc1[N+](=O)[O-] [Compound 1a]
CC50 at 24 h [10]: 45 µM
Neurotoxicity in mice (in words) [7]: did not display any neurotoxic symptoms

COc1ccc(/C=C2\CCC/C(=C\c3ccc([N+](=O)[O-])cc3)C2=O)cc1 [Compound 3f]
CC50 ([1]; reported previously ref 26): > 400 µM
CC50 [12]: > 400 µM
CC50 ([3]; reported previously ref 26): > 400 µM
CC50 [13]: > 400 µM
CC50 [14]: > 400 µM

O=C1/C(=C/c2ccc(Cl)cc2)CCC/C1=C\c1cccc([N+](=O)[O-])c1 [Compound 2c]
CC50 at 24 h [10]: 32 µM

O=C1/C(=C/c2ccccc2)CCC/C1=C\c1ccc([N+](=O)[O-])cc1 [Compound 3a]
CC50 at 24 h [10]: 259 µM
Neurotoxicity in mice (in words) [7]: did not display any neurotoxic symptoms

O=C1/C(=C/c2ccc(F)cc2)CCC/C1=C\c1ccc([N+](=O)[O-])cc1 [Compound 3b]
CC50 at 24 h [10]: > 375 µM
Number of animals demonstrating neurological deficit/number of treated mice [7, 15]: 1/8
Neurotoxicity in mice (in words) [7]: Marginal neurotoxicity
